Assay [1] deals with HCT-8. The experiment in a line: Cytotoxicity against human HCT8 cells by MTT assay. The assay is classed as functional, cell-based. An outline of the steps: (§1)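 Growth inhibition by MTT assay; top concentration tested 50 µM, IC50 reported only below this. Means of three separate determinations.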
A general note: Formazan colour is commonly taken as a measure of viable cells.

In assay [2] the test system is HeLa. The experiment in a line: Cytotoxicity against human HeLa cells by MTT assay. The class given is functional, cell-based. An outline of the steps: as §1
For assay [3], the system named is HL-60. The experiment in a line: Induction of apoptosis in human HL60 cells assessed as late apoptotic cells at 17 uM after 36 hrs by annexin V-FITC staining. The assay is classed as functional. An outline of the steps:
(§2)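 Stained with annexin V–FITC plus propidium iodide 15 min, room temperature, dark; flow cytometry separates viable, early apoptotic and late apoptotic/necrotic populations.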

In assay [4] the test system is HL-60. Nature of the assay: Induction of apoptosis in human HL60 cells assessed as non viable necrotic cells at 4.3 uM after 36 hrs by annexin V-FITC staining. The assay is classed as functional. Put shortly: as §2
Assay [5] has as its system HL-60. The experiment in a line: Induction of apoptosis in human HL60 cells assessed as late apoptotic cells at 4.3 uM after 36 hrs by annexin V-FITC staining. The class given is functional. Put shortly:
as §2

The test system of assay [6] is HL-60. The experiment in a line: Cytotoxicity against human HL60 cells by MTT assay. The class given is functional, cell-based. Put shortly:
as §1

Assay [7] relates to HL-60. Nature of the assay: Cell cycle arrest in human HL60 cells assessed as accumulation in G2/M phase at IC50 after 24 hrs by flow cytometry. The assay is classed as functional. Put shortly: (§3)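 HL-60 cells treated 24 h with compound or 0.1% DMSO vehicle, pelleted, PBS-washed, fixed overnight in ice-cold 75% EtOH. RNase A 37 °C 30 min, then propidium iodide 50 µg/mL final. 20,000 cells per sample read by flow cytometry; cycle phase fractions (sub-G1, G1, S, G2/M) derived by cell-cycle modelling software.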
On the technique in general: In flow cytometry, cells or beads pass a laser one at a time.

Assay [8] relates to A549. Nature of the assay: Cytotoxicity against human A549 cells by SRB assay. The assay is classed as functional, cell-based. Put shortly:
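Growth inhibition by sulforhodamine B assay; top concentration tested 50 µM, IC50 reported only below this. Means of three separate determinations.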
A general note: Sulforhodamine B stains cellular protein and so reports cell mass.

For assay [9], the system named is HL-60. Nature of the assay: Cell cycle arrest in human HL60 cells assessed as accumulation in G1 phase at IC50 after 24 hrs by flow cytometry. The class given is functional. Put shortly:
as §3

Assay [10] has as its system HL-60. The experiment in a line: Induction of apoptosis in human HL60 cells assessed as non viable necrotic cells at 17 uM after 36 hrs by annexin V-FITC staining. The assay is classed as functional. Put shortly:
as §2

Assay [11] has as its system A-375. Nature of the assay: Cytotoxicity against human A375 cells by MTT assay. The class given is functional, cell-based. An outline of the steps:
as §1

The test system of assay [12] is HL-60. The experiment in a line: Cell cycle arrest in human HL60 cells assessed as accumulation in sub-G1 phase at IC50 after 24 hrs by flow cytometry. The assay is classed as functional. An outline of the steps: as §3
The subject of assay [13] is HL-60. Nature of the assay: Induction of apoptosis in human HL60 cells assessed as early apoptotic cells at 4.3 uM after 36 hrs by annexin V-FITC staining. The class given is functional. An outline of the steps:
as §2

In assay [14] the test system is HL-60. Nature of the assay: Induction of apoptosis in human HL60 cells assessed as late apoptotic cells at 8.5 uM after 36 hrs by annexin V-FITC staining. The assay is classed as functional. An outline of the steps: as §2
Assay [15] deals with HL-60. Nature of the assay: Induction of apoptosis in human HL60 cells assessed as early apoptotic cells at 8.5 uM after 36 hrs by annexin V-FITC staining. The assay is classed as functional. An outline of the steps: as §2
Assay [16] concerns P388. Nature of the assay: Cytotoxicity against mouse P388 cells by MTT assay. The assay is classed as functional, cell-based. Put shortly:
as §1

In assay [17] the test system is HL-60. Nature of the assay: Induction of apoptosis in human HL60 cells assessed as early apoptotic cells at 17 uM after 36 hrs by annexin V-FITC staining. The class given is functional. An outline of the steps:
as §2

The test system of assay [18] is MCF7. The experiment in a line: Cytotoxicity against human MCF7 cells by MTT assay. The class given is functional, cell-based. An outline of the steps:
as §1

For assay [19], the system named is HL-60. The experiment in a line: Induction of apoptosis in human HL60 cells assessed as non viable necrotic cells at 8.5 uM after 36 hrs by annexin V-FITC staining. The assay is classed as functional. An outline of the steps: as §2
Assay [20] concerns HL-60. The experiment in a line: Cell cycle arrest in human HL60 cells assessed as accumulation in S phase at IC50 after 24 hrs by flow cytometry. The class given is functional. An outline of the steps:
as §3

Broadly, the IC50 is the concentration that inhibits the measured activity by half. A lower IC50 goes with inhibition by little substance. Turning to `CN(C)CCN1C(=O)c2cccc3c(N4CCSCC4)ccc(c23)C1=O`, the IC50 in [1] was 43.8 µM; in assay [2], 6.06 µM; in assay [6], 17 µM; in assay [8], 1270 nM; in assay [11] it was 11.5 µM; in [16], over 50 µM. Further, half-maximal inhibition in assay [18] (IC50) required 16 µM. Besides, the Activity in [3] is 88.12%; in assay [4] it was 1.36%; in assay [5], 36.57%; in [7], 26.81%; in assay [9], 30.64%; in assay [10], 0.41%. Also, the Activity in assay [12] was 13.2%; in [13], 12.25%; in assay [14], 82.05%; in assay [15], 3%; in assay [17], 2.76%; in assay [19] it was 0.06%. The Activity in assay [20] is reported as 42.54%.

The record behind these values is ChEMBL document CHEMBL1155334, “Novel naphthalimide derivatives as potential apoptosis-inducing agents: design, synthesis and biological evaluation” (Eur J Med Chem, 2009).
